Legend:
DsOBP76a = target: T1, DsOBP76a (Drosophila suzukii, UniProt A0AB39ZCT4); test: Fluorescence competition binding assay with bis-ANS, recombinant DsOBP76a; details: for binding to DsOBP76a (in words): fluorescence competition binding assay
T1 sequence (A0AB39ZCT4 30-153): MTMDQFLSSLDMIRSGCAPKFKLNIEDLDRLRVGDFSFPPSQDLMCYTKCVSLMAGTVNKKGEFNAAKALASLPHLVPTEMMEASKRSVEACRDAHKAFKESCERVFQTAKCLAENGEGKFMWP
How it was run: (§1)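 Recombinant D. suzukii OBP expressed in E. coli BL21(DE3) (pET-30a), recovered from inclusion bodies in 8 M urea, Ni-NTA purified, refolded and dialysed into 50 mM Tris-HCl pH 7.4. Protein (2 μmol L−1 final) plus bis-ANS was titrated with ligand (1 mmol L−1 methanol stock). Excitation was 295 nm, with a 300–550 nm scan. Ki = IC50/(1+[bis-ANS]/Kbis-ANS), with Kbis-ANS from a Scatchard plot.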

DsOBP69a = target: T2, DsOBP69a (Drosophila suzukii, UniProt A0AB39ZGK5); test: Fluorescence competition binding assay with bis-ANS, recombinant DsOBP69a; details: for binding to DsOBP69a (in words): fluorescence competition binding assay
T2 sequence (A0AB39ZGK5 25-148): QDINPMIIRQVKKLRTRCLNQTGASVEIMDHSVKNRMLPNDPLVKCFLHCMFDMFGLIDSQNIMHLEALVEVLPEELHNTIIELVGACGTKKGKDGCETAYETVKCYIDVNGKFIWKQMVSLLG
How it was run: as §1

DsOBP59h = details: ref Li et al., 2019; cited from earlier work
OBP28a = details: ref Gonzalez et al., 2019; cited from earlier work
DmOBP76a = details: ref Billeter and Levine, 2015; cited from earlier work
DmOBP69a = details: ref Bentzur et al., 2018; cited from earlier work

| Structure (SMILES) | Kd (DsOBP76a) | Kd (DsOBP69a) | binding to DsOBP76a (in words) (DsOBP76a) | binding to DsOBP69a (in words) (DsOBP69a) | affinity with DsOBP59h proteins (in words) (DsOBP59h) | other results |
| --- | --- | --- | --- | --- | --- | --- |
| COc1ccc2cc3[n+](cc2c1OC)CCc1cc2c(cc1-3)OCO2 [Berberine chloride] | 7.64 µM | 7.21 µM | – | – | high affinity | – |
| CCCCCC/C=C\CCCCCCCCCCCCCCC [(Z)-7-Tricosene] | – | 19.3 µM | – | – | – | – |
| NC(=S)Nc1ccccc1 [N-Phenylthiourea] | – | – | not affinity | not affinity | not affinity | – |

Now from value to compound, other results behind:

| Kd (DsOBP76a) | Kd (DsOBP69a) | binding to DsOBP76a (in words) (DsOBP76a) | binding to DsOBP69a (in words) (DsOBP69a) | Structure (SMILES) | affinity with DsOBP59h proteins (in words) (DsOBP59h) | other results |
| --- | --- | --- | --- | --- | --- | --- |
| 24.1 µM | 23.8 µM | – | – | O=C1C[C@@H](c2ccc(O)cc2)Oc2cc(O)cc(O)c21 [Naringenin] | – | – |
| 7.76 µM | 20.4 µM | – | – | O=c1ccc2ccccc2o1 [Coumarin] | high affinity | – |
| 3.37 µM | 4.03 µM | – | – | CC(=O)/C=C/C1=C(C)CCCC1(C)C [β-Ionone] | – | affinity with OBP28a (in words) (OBP28a): strong affinity |
| – | – | do not bind | do not bind | CCCCCC/C=C\CCCCCCCCCCOC(C)=O [11-cis-Vaccenyl acetate] | – | binding to DmOBP76a (in words) (DmOBP76a): bind; binding to DmOBP69a (in words) (DmOBP69a): bind |
| – | – | not affinity | not affinity | CC[N+](CC)(CC(=O)Nc1c(C)cccc1C)Cc1ccccc1 [Denatonium benzoate] | not affinity | – |
